Experimental data: ChEMBL document CHEMBL4513216, “Probing the Open Global Health Chemical Diversity Library for Multistage-Active Starting Points for Next-Generation Antimalarials” (ACS Infect Dis, 2020)

Experiment: Toxicity liver stage against HepG2, at 10uM
Type: cell-based
Set-up: test concentration 10 uM, cell line HepG2-A16-CD81EGFP
Settings: human, HepG2-A16-CD81EGFP cells; read-out: INHIBITION
Procedure, shortened: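 Uninfected HepG2-A16-CD81EGFP cells, 3 × 10^3 per well, 1536-well, plated on prespotted compound at 10 μM final, parasite-free screening media added to match infected plates; puromycin 10 μM positive, DMSO 0.5% negative; run in parallel with 48 h PbLuc assay at 37 °C, 5% CO2; viability by CellTiter-Glo luminescence, normalized to controls.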

In order of falling cytotoxicity at 10 µM:
1. CC1CN(C(=O)c2cc(=O)[nH]c3ccc(F)cc23)CCO1 (centres undefined)  19.3%
2. Cc1nc2cc(=O)[nH]n2c(C)c1CC(=O)Nc1cnn(C(C)(C)C)c1  15%
3. Cc1[nH]ncc1C(=O)N1CCOC(c2cccs2)C1 (centres undefined)  8.8%
4. COCCN(Cc1ccc(F)cc1Cl)C(=O)c1cc(C)no1  8.75%
5. CC(NC(=O)Cc1ccccc1F)C(=O)N1CCS(=O)(=O)CC1 (centres undefined)  8.68%
6. O=C(C1CC1)N1CCN2C[C@@H](CO)[C@H](c3ccccc3)[C@H]2C1  8.52%
7. COc1cc(CNCCC(N)=O)c2c(c1)CC(C)O2 (centres undefined)  8.41%
8. CC(C)NC(=O)NC[C@H]1OC[C@@H](NCc2ccc(S(C)(=O)=O)cc2)[C@@H]1O  6.7%
9. O=C1NC2(CCN(Cc3cccnc3)CC2)CC1c1ccncc1 (centres undefined)  5.33%
10. CCC(Nc1cccc(OC)c1)C(=O)N(CCO)Cc1nccs1 (centres undefined)  3.94%
11. CN1CCC(N2CCOC[C@H]2c2nc(C(C)(C)C)c[nH]2)CC1  2.73%
12. CN1CC(NC(=O)Cc2csc(C(C)(C)C)n2)CCC1=O (centres undefined)  1.82%
13. CC(Cn1cccn1)NC(=O)NCCc1cnn(C)c1 (centres undefined)  -0.0611%
14. CN1CCCC(Cc2ccnc3ccncc23)CC1 (centres undefined)  -0.336%
15. Cc1ccc(CN2C[C@H](O)C[C@H]2c2nc(-c3ccc(F)cc3)no2)cc1  -0.456%
16. O=c1[nH]c(-c2ccc(F)cc2)nc2c1CCNC2  -2.47%
17. O=C(c1cc2c(s1)CCCC2)N1CCc2nc(C3CCCN3)ncc2C1 (centres undefined)  -3.04%
18. CN1CC2(CCN(c3ncnc4c3CCNC4)CC2)OC1=O  -3.2%
19. COc1c(CNCC(c2cccc(F)c2)N(C)C)c(C(C)C)nn1C (centres undefined)  -3.27%
20. Cc1nc(CN(C)C2CCN(CC(=O)N(C)CCC#N)C2)no1 (centres undefined)  -3.6%
21. CCOc1cc(CNCCCn2ccnc2)cc(Cl)c1OC  -5.21%
22. N#CCCN(C(=O)CCc1cccnc1)c1ccc2c(c1)OCCO2  -5.34%
23. COCCn1cc(NC(=O)NCC(c2cccc(F)c2)N(C)C)cn1 (centres undefined)  -5.6%
24. CCN1CCN(C2CCN(Cc3cc(C)on3)CC2)C1=O  -5.74%
25. COCCc1nc(CSc2ccncc2)n(C)n1  -5.93%
26. N#Cc1cccc(C(=O)N2CC(c3nc(-c4cccnc4)no3)C2)c1  -6.03%
27. O=C(Nc1cccnc1N1CCSCC1)c1ccc2c(c1)OCO2  -6.14%
28. CC(C)[C@H]1CN(c2cnccn2)C[C@@H]1NC(=O)C1(C#N)CCOCC1  -6.35%
29. CC(NCc1cnn(C)c1)c1ccc(OCc2nccn2C)cc1 (centres undefined)  -7.16%
30. c1coc(-c2noc(CN3CCc4c(ncn4C4CC4)C3)n2)c1  -8.12%
31. CNC(=O)CS(=O)(=O)NC1CCC(C)CC1 (centres undefined)  -8.18%
32. c1cc2n(n1)CC(CNCc1ccc(OC3CCCCC3)nc1)CN2 (centres undefined)  -8.49%
33. COc1cccc(CNc2cnn(C)c(=O)c2Cl)c1  -8.78%
34. COc1ccc(CCC2CCCCN2)cc1 (centres undefined)  -9.83%
35. Cc1cc(-c2cc(N)c(=O)n(CC(=O)NCC3CCCCC3)n2)c(C)o1  -21.1%
36. Cc1cc(=O)n2c3c(cc(S(=O)(=O)NC4CC4)cc13)CCC2  -32.3%
37. Fc1cccc(CN2C[C@@H]3COC[C@]3(COCc3ccncc3)C2)c1  -61.1%
38. O=C1NC2(CCNCC2)CC1c1ccccc1 (centres undefined)  -72.7%
39. Cc1ccc(N2C[C@H]3OCC[C@H]3[C@H](C(=O)NCC3CC3)C2)nn1  -75.7%
40. COCCC(=O)N1CCC2(CCN(Cc3cccc(F)c3)CC2)C1  -75.9%
41. Cc1cccc(C(=O)N2CCn3cc(CN4CCCCC4)nc3C2)n1  -79%
42. c1ccc(COC[C@H]2CC[C@H]3[C@H](CCN3Cc3cccs3)O2)nc1  -85%
43. CN(Cc1ccncc1)C1COC2(CCN(Cc3ccsc3)CC2)C1 (centres undefined)  -91.8%
44. Cc1nc(CN2CCC3(C2)CN(C(=O)c2ccc[nH]2)C3)cs1  -112%
